# HKDC1 inhibitor – HKDC1 hexokinase inhibitors, primary screen, biochemical, fluorescence, uHTS. Q2TB90. recombinant HKDC1, G6PDH/diaphorase resazurin coupled fluorescence. inhibition, % at 20 µM. 340,000 compounds, 0.16% hits;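 active = inhibition above about 35% when tested at 20 µM, limit read from the data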;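 also: plate controls were DMSO wells with enzyme for no effect and DMSO wells lacking enzyme for full effect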
#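 Material: recombinant HKDC1 hexokinase; Amount: HKDC1 at 5 µg/mL; Medium: Tris pH 8.0 buffer with MgCl2, Tween-20, BSA, BME; Schedule: 90 min reaction incubation at room temperature, dark; Technique: coupled resazurin fluorescence, excitation 525 nm, emission 613 nm.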
# Diaphorase act – compounds boosting diaphorase resazurin reduction – biochemical, uHTS, resorufin fluorescence, counter-screen for diaphorase-coupled primary assays, primary screen | 190,000 compounds, 0.005% hits | Diaphorase/resazurin coupled assay, 16 min; active compounds read high; 1 = vehicle wells, 0 = NADH-free wells | activation factor at 20 µM;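 active = diaphorase activity raised at least twofold by the compound at 20 µM; inactive = activation factor below 2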
#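 Test system: Clostridium kluyveri diaphorase, purified enzyme; input: enzyme 0.07 U/mL final; buffer or medium: 50 mM HEPES pH 7.4 with 4.542 mM MgCl2, 0.005% Tween 20; also added: 0.114 mM NADH and 0.1 mM resazurin, final amounts; schedule: 16 min enzyme reaction, ambient temperature; technique: fluorescence of resorufin, 544 nm excitation, 590 nm emission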
# ATG4B inhibitor – ATG4B protease inhibitors, primary screen, biochemical, fluorescence, uHTS; 340,000 compounds, 0.51% hits; ATG4B cleavage of LC3-PLA2, NBD-HPC fluorescence, 1 h; Cysteine protease ATG4B (Homo sapiens), Q9Y4P1; AID 504462, 2011; inhibition, % at 8.33 µM; in the data active = inhibition above about 40%
# Target sequence (Q9Y4P1 whole entry, looked up): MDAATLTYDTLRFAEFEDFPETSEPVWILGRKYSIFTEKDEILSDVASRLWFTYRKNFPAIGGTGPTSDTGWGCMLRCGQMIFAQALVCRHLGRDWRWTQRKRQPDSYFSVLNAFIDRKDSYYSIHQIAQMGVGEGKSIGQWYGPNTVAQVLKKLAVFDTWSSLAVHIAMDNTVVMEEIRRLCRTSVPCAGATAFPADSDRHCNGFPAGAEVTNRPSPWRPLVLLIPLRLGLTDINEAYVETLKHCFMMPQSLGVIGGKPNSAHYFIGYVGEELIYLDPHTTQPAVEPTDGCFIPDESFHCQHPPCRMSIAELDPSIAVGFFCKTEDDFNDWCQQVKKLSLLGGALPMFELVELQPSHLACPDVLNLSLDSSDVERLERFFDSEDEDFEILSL
# Diaphorase inh – diaphorase inhibitors and chemical oxidizers, primary screen, counter-screen for diaphorase-coupled primary assays, biochemical, uHTS, resorufin fluorescence; diaphorase resazurin-to-resorufin fluorescence, NADH, 16 min; bacterial (C. kluyveri) enzyme, not human; inhibition, % at 20 µM; 190,000 compounds, 0.69% hits; AID 1217, 2008;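 active = primary screen inhibition at 20 µM above a set limit, cut at about 50% in these data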;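 also: plate controls were DMSO with full reaction for no effect and wells lacking NADH for full effect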
#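 Assay system: diaphorase enzyme from Clostridium kluyveri; Input: enzyme working solution with 0.14 U/mL diaphorase; Timing: 16 min at room temperature; Technique: resorufin fluorescence, excitation 544 nm, emission 590 nm; Benchmarks: positive control minus NADH, DMSO neutral control.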
# CTSL1 counter – Fasciola hepatica cathepsin L1 inhibitors, primary screen, counter-screen for PFM18AAP inhibitor project, biochemical, QFRET, fluorogenic peptide substrate; recombinant F. hepatica cathepsin L1, Z-Leu-Arg-MCA fluorescence; inhibition, % at 5.96 µM; 300,000 compounds, 0.49% hits;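 active = inhibition above the mean of all tested compounds plus 3 SD, set per screening campaign, cut at about 17% in these data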;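 also: 0% = plate median of test compound wells and 100% = 1 µM Z-Phe-Ala-diazomethylketone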
# Active calls of the source: *; · = not tested or not shown. Compounds with a hit are over-represented: about 1.4% of the library has one in this group of screens.
SMILES,HKDC1 inhibitor,Diaphorase act,ATG4B inhibitor,Diaphorase inh,CTSL1 counter
CCOC(=O)c1sc(N(Cc2ccccc2)C(=O)CCl)nc1C,30,·,6,·,22*
Cc1ccc(C(=O)OCC(=O)Nc2ccc(Cl)cn2)s1,-6,·,-11,·,·
CCOc1cc(N2CCOCC2)c(OCC)cc1NC(=O)COC(=O)c1cc(C)cc(C)c1,-9,0.9,-4,10,50*
O=c1c(O[C@@H]2O[C@H](CO)[C@@H](O)[C@H](O)[C@H]2O)c(-c2ccc(O)c(O)c2)oc2cc(O)cc(O)c12,·,0.2,·,77*,·
O=C(CSc1nc2ccccc2n1CCc1ccccc1)c1ccc(O)c(O)c1,19,0.4,7,63*,·
Cc1cc(OCC(=O)N2CCc3ccccc3C2)c(C)cc1Br,4,·,23,·,·
O=S(=O)(c1ccccc1)N1CCN(Cc2cccc(Cl)c2)CC1,-3,0.8,-2,17,3
Cc1ccc(N2C(=O)C(Cl)=C(N3CCN(C)CC3)C2=O)c(C)c1,-3,0.9,-3,7,27*
CCN(CC(=O)Nc1c(F)cccc1F)C(=O)c1ccc2c(c1)S(=O)(=O)N=C1CCCCCN12,-3,·,-3,·,2
C[C@H](CO)N1C[C@H](C)[C@@H](CN(C)C(=O)NC2CCCCC2)Oc2c(NS(=O)(=O)c3cn(C)cn3)cccc2C1=O,-4,·,1,·,·
O=C1S/C(=C\c2ccc(N3CCOCC3)o2)C(=O)N1Cc1ccc(F)cc1,15,0.7,6,26,0
Cc1cc(C(C)C)n2c(nc3ccccc32)c1C#N,·,0.9,·,13,-2
COc1ccc(CC(=O)NNC(=O)c2ccc(Br)o2)cc1,-9,·,-1,·,2
CCOc1ccc(N(CC(=O)N2CCN(c3ccc(F)cc3)CC2)S(=O)(=O)c2c(C)noc2C)cc1,5,·,17,·,7
CCOC(=O)c1c(NC(=O)CSc2nnc(Cc3ccccc3)o2)sc(C(C)=O)c1C,1,0.8,1,16,0
O=C(CCl)NCc1cc(-c2ccc(Cl)cc2)no1,0,1,-14,3,35*
Cc1c(C)n(CC(O)CN2CCCCC2)c2ccccc12 (stereo not given),-3,1,-7,-3,4
O=C(NC(Cc1ccccc1)C(=O)O)OCc1ccccc1 (stereo not given),6,1,6,-3,-1
Cc1cccc(-n2c(SCC(=O)N3CCCC3)nc3n[nH]c(C)c3c2=N)c1,2,0.3,-18,68*,3
CCN(CC(=O)NC(C)(C)C)C(=O)CCl,-9,0.9,4,10,20*
CCC(=O)OCCNc1cc(Sc2nc3ccccc3[nH]2)c2nonc2c1[N+](=O)[O-],8,0.7,3,31,4
OC(c1ccc(F)cc1)(C1CCCCC1)C(CN1CCOCC1)c1ccccc1 (stereo not given),6,·,-4,·,1
C=C(CCC(=O)c1ccccc1)C(=O)c1ccccc1,17,0.9,16,12,41*
CCOC(=O)c1c(-c2ccc(C)o2)csc1NC(=O)CSc1nnc(C)s1,16,0.8,-24,19,2
O=C(CNC(c1ccccc1)c1ccccc1)Nc1ccccc1Br,-1,·,1,·,4
SMILES,HKDC1 inhibitor,Diaphorase act,ATG4B inhibitor,Diaphorase inh,CTSL1 counter
Cc1cc(N/N=C/c2ccc(Cl)cc2)nc(NCc2ccccc2)n1,-2,0.9,23,11,1
COc1cccc(OCC(O)CN2CCC(CN3C(=O)c4cccc5cccc(c45)C3=O)CC2)c1 (stereo not given),-15,1,-22,4,33*
CCOc1ccc2nc(N/C(N)=N/C(=S)Nc3cccc(OC)c3)nc(C)c2c1,5,·,3,·,23*
O=C(O)c1cc(-c2ccc(O)cc2)on1,-5,0.3,-10,75*,2
CCC(CC)Nc1ccc(C(CC(N)=O)NC(=O)Cc2cccc3ccccc23)cc1[N+](=O)[O-] (stereo not given),-1,·,-9,·,2
Oc1ccc(N=Cc2ccc(-c3cccs3)s2)cc1,15,0.7,-5,31,40*
Cc1cc(-c2ccco2)c(C#N)c2nc3ccccc3n12,5,0.3,2,72*,4
CC(=O)N1c2ccc(S(=O)(=O)N3CCCC3)cc2CC1C(=O)NCc1ccc(N(C)C)cc1 (stereo not given),-4,·,1,·,-6
COc1ccc(N(CCCN2C(=O)c3cccc4cccc(c34)C2=O)C(=O)c2ccncc2)cc1,14,0.6,-8,38,3
O=C(N/N=C/c1coc2ccccc2c1=O)c1cc(Br)c(O)c(Br)c1,18,·,22,·,·
O=C(CSc1ccc2nnc(-c3ccccn3)n2n1)Nc1ccc(F)cc1,-7,·,4,·,50*
O=C(COC(=O)CSc1ccc([N+](=O)[O-])cc1)NCc1cccs1,-6,·,3,·,18*
CC(OC(=O)C1CSC2(C)CCC(=O)N12)C(=O)Nc1ccc(F)cc1 (stereo not given),0,·,4,·,·
Cc1ccc(NC(=O)C(=O)NCCCN2CC(C(=O)O)CC2=O)cc1 (stereo not given),-6,·,2,·,3
Nc1c(C(=O)NCC2CCCO2)sc2nc3c(c(-c4ccco4)c12)CC/C3=C\c1ccco1 (stereo not given),35,0.1,49*,89*,·
O=C(c1cc(COc2ccc(F)cc2Cl)on1)N1CCc2sccc2C1,1,·,33,·,1
Cc1cccc(N2C(=O)C(Cl)=C(N3CCOCC3)C2=O)c1,1,·,-5,·,28*
COc1ccc(S(=O)(=O)N[C@@H](C)C(=O)OCC(=O)Nc2cc3oc4ccccc4c3cc2OC)cc1,18,0.8,-16,20,-8
O=S(=O)(Nc1ccc(-c2csc(-c3ccccc3)n2)cc1)c1ccc(F)cc1,7,0.7,-12,26,2
COC(=O)c1cc(OC)cc(O)c1C(=O)c1c(O)cc(C)cc1O,-2,·,-5,·,52*
CCCN1/C(=C2/SC(=S)N(CC)C2=O)C=Cc2ccccc21,5,1,2,4,30*
Cc1cccc(NC(=O)COC(=O)CNC(=O)C2CCCCC2)c1,-1,1,-9,-3,25*
COc1cc(Cl)c(C)cc1Nc1ncccn1,0,·,5,·,-2
Oc1c(Cl)cc(Cl)c2c1NCCC2,10,0.4,3,64*,·
Cn1cc(/C=N/NC(N)=S)c2ccccc21,2,·,-3,·,100*

# Screening data: PubChem BioAssay, several laboratories
